In brackets after ≈: the same amount, converted by molar mass.

What all share (format): functional
Assay [1] deals with Saccharomyces cerevisiae. The experiment in a line: Antimicrobial activity against Saccharomyces cerevisiae YUG37 transformed with plasmid carrying cyp51A gene in reverse orientation without doxycycline-regulatable promoter by broth dilution method. In short, it runs like this:
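Reverse-oriented cyp51A control strain tested in galactose/raffinose medium without doxycycline. Otherwise CLSI M27-A2 broth microdilution with inoculum 2.5 × 10^3 cells ml−1. Incubated at 30°C and read at 72 h. MIC is the lowest concentration giving ≥80% growth inhibition relative to control wells.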
Background: In broth dilution the organism is exposed to a series of concentrations in liquid medium.

Assay [2] concerns Saccharomyces cerevisiae. The experiment in a line: Antimicrobial activity against Saccharomyces cerevisiae YUG37 transformed with plasmid carrying cyp51B gene with doxycycline-regulatable promoter by broth dilution method in presence of doxycycline. In short, it runs like this:
(§1)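 CLSI M27-A2 broth microdilution in induction medium (galactose plus raffinose, 2%) containing 5 μg ml−1 doxycycline. Inoculum 2.5 × 10^3 cells ml−1. Final fluconazole 0.031–16 μg ml−1; clotrimazole, itraconazole and posaconazole 0.004–2.0 μg ml−1. Plates incubated at 30°C and scored at 72 h. MIC is the lowest concentration giving ≥80% growth inhibition versus drug-free control wells.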

Assay [3] relates to Saccharomyces cerevisiae. In words: Antimicrobial activity against Saccharomyces cerevisiae YUG37 transformed with plasmid carrying cyp51A gene with doxycycline-regulatable promoter by broth dilution method in presence of doxycycline. In short, it runs like this: as §1
In assay [4] the test system is Saccharomyces cerevisiae. The experiment in a line: Induction of lanosterol/obtusifoliol production in Saccharomyces cerevisiae YUG37 transformed with plasmid carrying cyp51A gene with compound-regulatable promoter by GC-MS analysis. In short, it runs like this: (§2)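 YUG37-erg11 yeast (native ERG11 under a doxycycline-regulatable promoter) carrying pYES2.1 with intronless A. fumigatus cyp51A or cyp51B. Single colonies, triplicate constructs, were grown in YM with 2% galactose/raffinose plus 5 μg ml−1 doxycycline for 72 h at 30°C and 180 rpm. Sterols were analysed by GC-MS and reported as mean % of sterol composition (SD).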

Assay [5] concerns Saccharomyces cerevisiae. The experiment in a line: Induction of ergosterol production in Saccharomyces cerevisiae YUG37 transformed with plasmid carrying cyp51A gene in reverse orientation without doxycycline-regulatable promoter by GC-MS analysis. In short, it runs like this:
(§3)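 The control was YUG37-erg11 transformed with pYES2.1 carrying reverse-oriented cyp51A, in triplicate. It was cultured 72 h (30°C, 180 rpm) in galactose/raffinose (2%) YM either with 5 μg ml−1 doxycycline or without doxycycline. GC-MS sterol profiling gave mean % of sterol composition (SD).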

The subject of assay [6] is Saccharomyces cerevisiae. The experiment in a line: Induction of 4,14alpha-dimethylcholesta 8,24-dienol production in Saccharomyces cerevisiae YUG37 transformed with plasmid carrying cyp51A gene in reverse orientation without doxycycline-regulatable promoter by GC-MS analysis. The procedure, abridged:
as §3

The test system of assay [7] is Saccharomyces cerevisiae. In words: Induction of 14alpha-Methylergosta 8,24-dien- 3beta-6alpha-diol production in Saccharomyces cerevisiae YUG37 transformed with plasmid carrying cyp51A gene with compound-regulatable promoter by GC-MS analysis. In short, it runs like this:
as §2

Assay [8] relates to Saccharomyces cerevisiae. In words: Induction of 4,14alpha-dimethylcholesta 8,24-dienol production in Saccharomyces cerevisiae YUG37 transformed with plasmid carrying cyp51A gene with compound-regulatable promoter by GC-MS analysis. The procedure, abridged:
as §2

In assay [9] the test system is Saccharomyces cerevisiae. The experiment in a line: Induction of lanosterol/obtusifoliol production in Saccharomyces cerevisiae YUG37 transformed with plasmid carrying cyp51B gene with compound-regulatable promoter by GC-MS analysis. The procedure, abridged:
as §2

The subject of assay [10] is Saccharomyces cerevisiae. In words: Induction of ergosterol production in Saccharomyces cerevisiae YUG37 transformed with plasmid carrying cyp51B gene with compound-regulatable promoter by GC-MS analysis. In short, it runs like this: as §2
The subject of assay [11] is Saccharomyces cerevisiae. In words: Induction of 4alpha-methylfecosterol production in Saccharomyces cerevisiae YUG37 transformed with plasmid carrying cyp51B gene with compound-regulatable promoter by GC-MS analysis. In short, it runs like this:
as §2

The test system of assay [12] is Saccharomyces cerevisiae. In words: Induction of 4,14alpha-dimethylcholesta 8,24-dienol production in Saccharomyces cerevisiae YUG37 transformed with plasmid carrying cyp51B gene with compound-regulatable promoter by GC-MS analysis. In short, it runs like this: as §2
In assay [13] the test system is Saccharomyces cerevisiae. The experiment in a line: Induction of 14alpha-Methylergosta 8,24-dien- 3beta-6alpha-diol production in Saccharomyces cerevisiae YUG37 transformed with plasmid carrying cyp51B gene with compound-regulatable promoter by GC-MS analysis. In short, it runs like this:
as §2

The subject of assay [14] is Saccharomyces cerevisiae. The experiment in a line: Induction of ergosterol production in Saccharomyces cerevisiae YUG37 transformed with plasmid carrying cyp51A gene with compound-regulatable promoter by GC-MS analysis. In short, it runs like this:
as §2

The test system of assay [15] is Saccharomyces cerevisiae. The experiment in a line: Induction of lanosterol/obtusifoliol production in Saccharomyces cerevisiae YUG37 transformed with plasmid carrying cyp51A gene in reverse orientation without doxycycline-regulatable promoter by GC-MS analysis. The conditions noted are these: in the assay text read “with doxycycline-regulatable promoter” for “without doxycycline-regulatable promoter”. The procedure, abridged:
as §3

The subject of assay [16] is Saccharomyces cerevisiae. The experiment in a line: Induction of 4alpha-methylfecosterol production in Saccharomyces cerevisiae YUG37 transformed with plasmid carrying cyp51A gene in reverse orientation without doxycycline-regulatable promoter by GC-MS analysis. In short, it runs like this:
as §3

For assay [17], the system named is Saccharomyces cerevisiae. The experiment in a line: Induction of 4alpha-methylfecosterol production in Saccharomyces cerevisiae YUG37 transformed with plasmid carrying cyp51A gene with compound-regulatable promoter by GC-MS analysis. In short, it runs like this:
as §2

In assay [18] the test system is Saccharomyces cerevisiae. In words: Induction of 14alpha-Methylergosta 8,24-dien- 3beta-6alpha-diol production in Saccharomyces cerevisiae YUG37 transformed with plasmid carrying cyp51A gene in reverse orientation without doxycycline-regulatable promoter by GC-MS analysis. In short, it runs like this:
as §3

The subject of assay [19] is Saccharomyces cerevisiae. In words: Ratio of MIC for Saccharomyces cerevisiae YUG37 transformed with plasmid carrying cyp51A gene with compound-regulatable promoter to MIC for Saccharomyces cerevisiae YUG37 transformed with plasmid carrying cyp51B gene with compound-regulatable promoter.

A word on the MIC: it is the least concentration at which growth counts as inhibited. Regarding `Clc1ccccc1C(c1ccccc1)(c1ccccc1)n1ccnc1` [CLOTRIMAZOLE], the figures for the MIC in the assay on Saccharomyces cerevisiae [1], with Saccharomyces cerevisiae [2] and in the assay with Saccharomyces cerevisiae [3] were 0.016 µg/mL (≈ 0.0464 µM), 0.016 µg/mL and 0.016 µg/mL, respectively.
As to `C[C@H]1c2cccc(O)c2C(=O)C2=C(O)[C@]3(O)C(=O)C(C(N)=O)=C(O)[C@@H](N(C)C)[C@@H]3[C@@H](O)[C@@H]21.O` [DOXYCYCLINE], the Activity in the assay on Saccharomyces cerevisiae [4] turned out to be 34.1%; with Saccharomyces cerevisiae [5], 4%; in the assay on Saccharomyces cerevisiae [6], 3.3%; in the assay with Saccharomyces cerevisiae [7] it was 20.5%; in the assay with Saccharomyces cerevisiae [8], 2.6%; with Saccharomyces cerevisiae [9] it was 45.4%. For the same compound, the Activity in the assay with Saccharomyces cerevisiae [10] is reported as 39.5%; in the assay on Saccharomyces cerevisiae [11] it was 1.7%; with Saccharomyces cerevisiae [12], 2.9%; in the assay on Saccharomyces cerevisiae [13], 10.5%; in the assay with Saccharomyces cerevisiae [14], 40.8%; in the assay with Saccharomyces cerevisiae [15], 40.6%. In addition, the values for the Activity in the assay on Saccharomyces cerevisiae [16], in the assay on Saccharomyces cerevisiae [17] and in the assay on Saccharomyces cerevisiae [18] were 1.9%, 2% and 51.1%, respectively.
Consider `OC(Cn1cncn1)(Cn1cncn1)c1ccc(F)cc1F` [FLUCONAZOLE], for which the MIC was found to be 0.25 µg/mL (≈ 0.816 µM) against Saccharomyces cerevisiae [1], 0.5 µg/mL in the assay with Saccharomyces cerevisiae [2] and 8 µg/mL in the assay with Saccharomyces cerevisiae [3]. The Ratio in the assay with Saccharomyces cerevisiae [19] came out at 16.
Regarding `CCC(C)n1ncn(-c2ccc(N3CCN(c4ccc(OCC5COC(Cn6cncn6)(c6ccc(Cl)cc6Cl)O5)cc4)CC3)cc2)c1=O` (stereo unspecified) [ITRACONAZOLE], the MIC came out at 0.031 µg/mL (≈ 0.0439 µM) with Saccharomyces cerevisiae [1], 0.125 µg/mL in the assay on Saccharomyces cerevisiae [2] and 0.125 µg/mL with Saccharomyces cerevisiae [3].
Turning to `CC[C@@H]([C@H](C)O)n1ncn(-c2ccc(N3CCN(c4ccc(OC[C@@H]5CO[C@@](Cn6cncn6)(c6ccc(F)cc6F)C5)cc4)CC3)cc2)c1=O` [POSACONAZOLE], the MIC in the assay with Saccharomyces cerevisiae [1] was determined as 0.063 µg/mL (≈ 0.0899 µM); with Saccharomyces cerevisiae [2], 0.063 µg/mL; with Saccharomyces cerevisiae [3], 0.063 µg/mL.
Consider `C[C@@H](c1ncncc1F)[C@](O)(Cn1cncn1)c1ccc(F)cc1F` [VORICONAZOLE], for which the MIC in the assay with Saccharomyces cerevisiae [1] amounted to 0.004 µg/mL (≈ 0.0115 µM); with Saccharomyces cerevisiae [2], 0.004 µg/mL; in the assay on Saccharomyces cerevisiae [3] it was 0.004 µg/mL.

The values above are taken from ChEMBL document CHEMBL1687793, “Complementation of a Saccharomyces cerevisiae ERG11/CYP51 (sterol 14α-demethylase) doxycycline-regulated mutant and screening of the azole sensitivity of Aspergillus fumigatus isoenzymes CYP51A and CYP51B” (2010).
